# Reference: ChEMBL document CHEMBL2034813, “2-(Alkyl/aryl)amino-6-benzylpyrimidin-4(3H)-ones as inhibitors of wild-type and mutant HIV-1: enantioselectivity studies” (J Med Chem, 2012)
# Calls of active or inactive are those of the source. The rule behind the calls is not given here.
# Tested on: Human immunodeficiency virus 1
# Assay: Antiviral activity against wild type HIV1 NL4-3 infected in human MT4 cells assessed as inhibition of virus-induced cytopathic effect after 5 days by MTT assay
# Type: functional, organism-based
# Details: Human immunodeficiency virus 1, NL4-3, MT4, 120 h
# Outline: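 Lymphoid MT-4 cells infected with wild-type HIV-1 NL4-3. […] Values are means ± SD from at least three experiments.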
row,Structure (SMILES),EC50
1,O=C1Nc2ccc(Cl)cc2[C@@](C#CC2CC2)(C(F)(F)F)O1 [EFAVIRENZ],7.3 nM
2,CCCN(C)c1nc([C@@H](C)c2c(F)cccc2F)c(C)c(=O)[nH]1,15000 nM
3,Cc1c(N)nc(Nc2ccc(C#N)cc2)nc1[C@H](C)c1c(F)cccc1F,0.1 nM
4,Cc1cc(C)c(Nc2ccnc(Nc3ccc(C#N)cc3)n2)c(C)c1 [DAPIVIRINE],0.6 nM

# Tested on: Human immunodeficiency virus 1
# Assay: Antiviral activity against HIV1 harboring reverse transcriptase K103N mutant infected in human MT4 cells assessed as inhibition of virus-induced cytopathic effect after 5 days by MTT assay
# Type: functional, organism-based
# Details: Human immunodeficiency virus 1, MT4, 120 h
row,Structure (SMILES),EC50
1,CCCN(C)c1nc([C@@H](C)c2c(F)cccc2F)c(C)c(=O)[nH]1,> 78000 nM
2,Cc1c(N)nc(Nc2ccc(C#N)cc2)nc1[C@H](C)c1c(F)cccc1F,0.8 nM

# Tested on: Human immunodeficiency virus 1
# Assay: Antiviral activity against HIV1 harboring reverse transcriptase Y181C mutant infected in human MT4 cells assessed as inhibition of virus-induced cytopathic effect after 5 days by MTT assay
# Type: functional, organism-based
# Details: Human immunodeficiency virus 1, MT4, 120 h
row,Structure (SMILES),EC50
1,O=C1Nc2ccc(Cl)cc2[C@@](C#CC2CC2)(C(F)(F)F)O1 [EFAVIRENZ],10 nM
2,CCCN(C)c1nc([C@@H](C)c2c(F)cccc2F)c(C)c(=O)[nH]1,> 78000 nM
3,Cc1c(N)nc(Nc2ccc(C#N)cc2)nc1[C@H](C)c1c(F)cccc1F,31 nM

# Tested on: Human immunodeficiency virus 1
# Assay: Antiviral activity against HIV1 harboring reverse transcriptase Y188L mutant infected in human MT4 cells assessed as inhibition of virus-induced cytopathic effect after 5 days by MTT assay
# Type: functional, organism-based
# Details: Human immunodeficiency virus 1, MT4, 120 h
row,Structure (SMILES),EC50
1,CCCN(C)c1nc([C@@H](C)c2c(F)cccc2F)c(C)c(=O)[nH]1,> 78000 nM
2,Cc1c(N)nc(Nc2ccc(C#N)cc2)nc1[C@H](C)c1c(F)cccc1F,7.1 nM

# Tested on: not listed separately
# Assay: Cytotoxicity against human MT4 cells after 5 days by MTT assay
# Type: cell-based
# Details: not given
# Outline: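 Noninfected lymphoid MT-4 cells were exposed to compound. […] Values are means ± SD from at least three experiments.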
row,Structure (SMILES),CC50 at 120 h
1,O=C1Nc2ccc(Cl)cc2[C@@](C#CC2CC2)(C(F)(F)F)O1 [EFAVIRENZ],3200 nM
2,CCCN(C)c1nc([C@@H](C)c2c(F)cccc2F)c(C)c(=O)[nH]1,> 78000 nM
3,Cc1c(N)nc(Nc2ccc(C#N)cc2)nc1[C@H](C)c1c(F)cccc1F,31000 nM
4,Cc1cc(C)c(Nc2ccnc(Nc3ccc(C#N)cc3)n2)c(C)c1 [DAPIVIRINE],3000 nM

# Tested on: not listed separately
# Assay: Selectivity index, ratio of CC50 for human MT4 cells to EC50 for wild type HIV1 NL4-3
# Type: toxicity, cell-based
# Details: read-out: Ratio CC50/EC50
row,Structure (SMILES),selectivity ratio
1,CCCN(C)c1nc([C@@H](C)c2c(F)cccc2F)c(C)c(=O)[nH]1,> 5.2
2,Cc1c(N)nc(Nc2ccc(C#N)cc2)nc1[C@H](C)c1c(F)cccc1F,300000

# Tested on: Human immunodeficiency virus 1
# Assay: Resistance ratio of EC50 for HIV1 harboring reverse transcriptase K103N mutant to EC50 for wild type HIV1 NL4-3
# Type: functional
# Details: not given
# Outline: (§1)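 MT-4 cells, MTT read-out of HIV-induced cytopathic effect; fold resistance calculated as EC50 against the drug-resistant strain divided by EC50 against WT NL4-3; EC50 values are means ± SD from at least three experiments.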
row,Structure (SMILES),Ratio EC50
1,Cc1c(N)nc(Nc2ccc(C#N)cc2)nc1[C@H](C)c1c(F)cccc1F,8

# Tested on: Human immunodeficiency virus 1
# Assay: Resistance ratio of EC50 for HIV1 harboring reverse transcriptase Y181C mutant to EC50 for wild type HIV1 NL4-3
# Type: functional
# Details: not given
# Outline: as §1
row,Structure (SMILES),Ratio EC50
1,Cc1c(N)nc(Nc2ccc(C#N)cc2)nc1[C@H](C)c1c(F)cccc1F,300

# Tested on: Human immunodeficiency virus 1
# Assay: Resistance ratio of EC50 for HIV1 harboring reverse transcriptase Y188L mutant to EC50 for wild type HIV1 NL4-3
# Type: functional
# Details: not given
# Outline: as §1
row,Structure (SMILES),Ratio EC50
1,Cc1c(N)nc(Nc2ccc(C#N)cc2)nc1[C@H](C)c1c(F)cccc1F,70

# Tested on: not listed separately
# Assay: Ratio of TMC120 CC50 to compound CC50 for human MT4 cells
# Type: ADME, cell-based
# Details: not given
row,Structure (SMILES),selectivity ratio
1,Cc1c(N)nc(Nc2ccc(C#N)cc2)nc1[C@H](C)c1c(F)cccc1F,10

# Tested on: Human immunodeficiency virus 1
# Assay: Resistance ratio of ID50 for HIV1 reverse transcriptase K103N mutant to ID50 HIV1 wild type reverse transcriptase
# Details: not given
row,Structure (SMILES),Ratio
1,Cc1c(N)nc(Nc2ccc(C#N)cc2)nc1[C@H](C)c1c(F)cccc1F,1

# Tested on: Human immunodeficiency virus 1
# Assay: Resistance ratio of ID50 for HIV1 reverse transcriptase L100I mutant to ID50 HIV1 wild type reverse transcriptase
# Details: not given
row,Structure (SMILES),Ratio
1,CCCN(C)c1nc([C@@H](C)c2c(F)cccc2F)c(C)c(=O)[nH]1,0.4
2,Cc1c(N)nc(Nc2ccc(C#N)cc2)nc1[C@H](C)c1c(F)cccc1F,20

# Tested on: Human immunodeficiency virus 1
# Assay: Resistance ratio of ID50 for HIV1 reverse transcriptase Y181I mutant to ID50 HIV1 wild type reverse transcriptase
# Details: not given
row,Structure (SMILES),Ratio
1,Cc1c(N)nc(Nc2ccc(C#N)cc2)nc1[C@H](C)c1c(F)cccc1F,90

# Tested on: Human immunodeficiency virus 1
# Assay: Resistance ratio of ID50 for HIV1 reverse transcriptase V106A mutant to ID50 HIV1 wild type reverse transcriptase
# Details: not given
row,Structure (SMILES),Ratio
1,CCCN(C)c1nc([C@@H](C)c2c(F)cccc2F)c(C)c(=O)[nH]1,0.1
2,Cc1c(N)nc(Nc2ccc(C#N)cc2)nc1[C@H](C)c1c(F)cccc1F,0.04

# Tested on: Human immunodeficiency virus 1
# Assay: Resistance ratio of ID50 for HIV1 reverse transcriptase Y188L mutant to ID50 HIV1 wild type reverse transcriptase
# Details: not given
row,Structure (SMILES),Ratio
1,Cc1c(N)nc(Nc2ccc(C#N)cc2)nc1[C@H](C)c1c(F)cccc1F,0.4

# Target: Human immunodeficiency virus type 1 reverse transcriptase (Human immunodeficiency virus 1) (UniProt Q72547)
# Assay: Noncompetitive inhibition of HIV1 wild type reverse transcriptase using varying concentration of varying polyrA/oligodT by steady state kinetic analysis
# Details: not given
# Outline: (§2)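 Recombinant RT (WT or K103N), RNA-dependent DNA polymerase activity with poly(rA)/oligo(dT) 10:1 and [3H]-dTTP (1 Ci/mmol), 8% final DMSO; steady-state kinetics at fixed inhibitor concentrations, one substrate (nucleic acid or nucleotide) varied while the other kept saturating.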
row,Structure (SMILES),inhibition
1,Cc1c(N)nc(Nc2ccc(C#N)cc2)nc1[C@H](C)c1c(F)cccc1F,Active

# Target: Human immunodeficiency virus type 1 reverse transcriptase (Human immunodeficiency virus 1) (UniProt Q72547)
# Assay: Noncompetitive inhibition of HIV1 wild type reverse transcriptase using varying concentration of [3H]dTTP by steady state kinetic analysis
# Details: not given
# Outline: as §2
row,Structure (SMILES),inhibition
1,Cc1c(N)nc(Nc2ccc(C#N)cc2)nc1[C@H](C)c1c(F)cccc1F,Active

# Tested on: Human immunodeficiency virus type 1 reverse transcriptase (Human immunodeficiency virus 1), Q72547 [K103N]
# Assay: Noncompetitive inhibition of HIV1 reverse transcriptase K103N mutant using varying concentration of varying polyrA/oligodT by steady state kinetic analysis
# Details: not given
# Outline: as §2
row,Structure (SMILES),inhibition
1,Cc1c(N)nc(Nc2ccc(C#N)cc2)nc1[C@H](C)c1c(F)cccc1F,Active

# Tested on: Human immunodeficiency virus type 1 reverse transcriptase (Human immunodeficiency virus 1), Q72547 [K103N]
# Assay: Noncompetitive inhibition of HIV1 reverse transcriptase K103N mutant using varying concentration of [3H]dTTP by steady state kinetic analysis
# Details: not given
# Outline: as §2
row,Structure (SMILES),inhibition
1,Cc1c(N)nc(Nc2ccc(C#N)cc2)nc1[C@H](C)c1c(F)cccc1F,Active

# Target: Human immunodeficiency virus type 1 reverse transcriptase (Human immunodeficiency virus 1) (UniProt Q72547)
# Details: not given
row,Structure (SMILES),ID50
1,CCCN(C)c1nc([C@@H](C)c2c(F)cccc2F)c(C)c(=O)[nH]1,975 nM
2,Cc1c(N)nc(Nc2ccc(C#N)cc2)nc1[C@H](C)c1c(F)cccc1F,8 nM

# Tested on: Human immunodeficiency virus type 1 reverse transcriptase (Human immunodeficiency virus 1), Q72547 [K103N]
# Details: not given
row,Structure (SMILES),ID50
1,CCCN(C)c1nc([C@@H](C)c2c(F)cccc2F)c(C)c(=O)[nH]1,> 20000 nM
2,Cc1c(N)nc(Nc2ccc(C#N)cc2)nc1[C@H](C)c1c(F)cccc1F,8 nM

# Tested on: Human immunodeficiency virus type 1 reverse transcriptase (Human immunodeficiency virus 1), Q72547 [L100I]
# Details: not given
row,Structure (SMILES),ID50
1,CCCN(C)c1nc([C@@H](C)c2c(F)cccc2F)c(C)c(=O)[nH]1,350 nM
2,Cc1c(N)nc(Nc2ccc(C#N)cc2)nc1[C@H](C)c1c(F)cccc1F,150 nM

# Tested on: Human immunodeficiency virus type 1 reverse transcriptase (Human immunodeficiency virus 1), Q72547 [Y181I]
# Details: not given
row,Structure (SMILES),ID50
1,CCCN(C)c1nc([C@@H](C)c2c(F)cccc2F)c(C)c(=O)[nH]1,> 20000 nM
2,Cc1c(N)nc(Nc2ccc(C#N)cc2)nc1[C@H](C)c1c(F)cccc1F,750 nM

# Tested on: Human immunodeficiency virus type 1 reverse transcriptase (Human immunodeficiency virus 1), Q72547 [V106A]
# Details: not given
row,Structure (SMILES),ID50
1,CCCN(C)c1nc([C@@H](C)c2c(F)cccc2F)c(C)c(=O)[nH]1,120 nM
2,Cc1c(N)nc(Nc2ccc(C#N)cc2)nc1[C@H](C)c1c(F)cccc1F,0.3 nM
